From paper PMC5033602 (Investigative Ophthalmology & Visual Science, 2016)
Where two headings read alike, the source gives them in different places.

Experiments:
ARPE-19 cells [1] = assay: Cell viability; assay type: cell-based, human
Method in brief: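 ARPE-19 cells (passages 27–40; DMEM/F-12, 10% FBS, 37°C, 5% CO₂) were plated at 2 × 10⁴ cells/well and grown to confluence (72 h). After 8 h starvation in 0.5% serum, cells received increasing H₂O₂ plus TNF-α (10 ng/mL), with or without test peptide, for 16 h. Relative live-cell numbers came from intracellular ATP luminescence; each point is the mean of duplicate wells.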

ARPE-19 cells [2] = assay: Pyknotic nuclei counting; assay type: cell-based, human; settings: 600 μM H2O2, 16 hours, Hoechst stain
Method in brief: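 ARPE-19 cells were serum-starved, then treated with 600 μM H₂O₂ and test peptide together for 16 h. Cells were fixed in methanol (15 min, RT) and stained with 5 μM Hoechst in PBS (15 min, RT). Five random fields per well were imaged, and pyknotic nuclei were counted as a percentage of total cells.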

ARPE-19 cells [3] = assay: Cell death; assay type: cell-based, human; settings: for Number of dead cells under oxidative stress: H2O2 (600 μM for SCR comparison), dead cell protease activity
Method in brief: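 ARPE-19 cells (passages 27–40) grown in DMEM/F-12 with 10% FBS at 37°C, 5% CO₂, plated at 2 × 10⁴ cells/well (96-well) and cultured to confluency (72 h). Serum-starved 8 h in 0.5% serum, then exposed 16 h to H₂O₂ (600 μM for scrambled-control comparison) plus TNF-α (10 ng/mL) with test peptides. Dead-cell protease activity read by CytoTox-Glo; duplicate wells ± SD.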

primary pig RPE cells [4] = assay: Cell death; assay type: cell-based; settings: pig primary RPE; H2O2/TNF-α
Method in brief: (§1)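 Primary pig RPE cultures plated at 2 × 10⁴ cells/well (96-well) and grown to confluence (72 h), then exposed to H₂O₂ with TNF-α (10 ng/mL) and test peptide for the indicated time. Live cells were measured as intracellular ATP luminescence (CellTiter-Glo) and dead cells as dead-cell protease luminescence (CytoTox-Glo), with lysis reagent added for total-cell signal. Relative cell numbers are from duplicate wells.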

PEDF = settings: peptides from Leu159-Met325 of PEDF-R; cited from earlier work
primary pig RPE cells [5] = assay: Cell viability; assay type: cell-based; settings: 50-250 μM H2O2, 10 ng/mL TNF-α
Method in brief: as §1

PNPLA2 = assay: RT-PCR, PNPLA2 mRNA in ARPE-19; assay type: cell-based, human; settings: H2O2 200, 400, 500, 600, 800 μM plus 10 ng/mL TNF-α, 8 hours, relative to 18S, duplicate wells
Method in brief: (§2)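 Confluent ARPE-19 cells were starved in 0.5% serum for 8 h, then treated with H₂O₂ plus TNF-α. Total RNA was purified on silica columns, and 1 μg was reverse transcribed with SuperScript III. mRNA was measured by semiquantitative real-time RT-PCR with gene-specific primers and 18S primers as internal control.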

ALOX5 = assay: RT-PCR, ALOX5 mRNA in ARPE-19; assay type: cell-based, human; settings: H2O2 200, 400, 500, 600, 800 μM plus 10 ng/mL TNF-α, 8 hours, relative to 18S, duplicate wells
Method in brief: as §2

PEDF-R = assay: Immunoblot, PEDF-R protein in ARPE-19 lysates; assay type: cell-based, human; settings: H2O2 plus 10 ng/mL TNF-α, 8 hours
Method in brief: (§3)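 ARPE-19 cells (passages 27–40) were grown in DMEM/F-12 with 10% FBS at 37°C, 5% CO₂ to confluency and starved in 0.5% serum for 8 h. They were then exposed to graded H₂O₂ with 10 ng/mL TNF-α for 8 h. Total lysates were run on SDS-PAGE and immunoblotted, then stripped and reprobed for β-tubulin as loading control. Duplicate wells; each experiment at least twice.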

5-LOX = assay: Immunoblot, 5-LOX protein in ARPE-19 lysates; assay type: cell-based, human; settings: H2O2 plus 10 ng/mL TNF-α, 8 hours
Method in brief: as §3

ARPE-19 cells [6] = settings: cited from earlier work
ARPE-19 cells [7] = assay: Detection of reactive oxygen species; assay type: cell-based, human; settings: increasing H2O2 with or without 10 ng/mL TNF-α
Method in brief: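 Confluent ARPE-19 cells in 96-well black plates were serum-starved (0.5% serum, 8 h), then given increasing H₂O₂ with or without 10 ng/mL TNF-α, plus test peptide. CellRox Green was added 30 min before the end point, and fluorescence was read at ex 485/em 520 nm. Triplicate wells per point; each experiment was run twice.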

human recombinant 5-LOX = assay: His-tag pull-down assay, 5-LOX and PEDF-R; assay type: binding; settings: 5-LOX 250 ng, PEDF-R ∼350 and 700 ng, 0.1 M sodium phosphate, 50 mM NaCl, 0.1% NP-40, 4°C, 2 hours, Ni-NTA, Western blot
PEDF-R (PNPLA2) = settings: cited from earlier work

E5b: PEDF-R peptide Ile^193-Leu^232, overlapping P1 (ICPQDSSTNIHELRVTNTSIQFNLRNLYRLSKALFPPEPL)
Cell viability under oxidative stress (ARPE-19 cells [1]; H2O2/TNF-α, ATP live cell biomarker, duplicate wells): promoted cell viability | Pyknotic nuclei level (ARPE-19 cells [2]): resulted in a decrease of pyknotic nuclei level | Number of dead cells under oxidative stress (ARPE-19 cells [3]): decreased cell death of RPE cells undergoing oxidative stress | Protection from oxidative stress-induced cell death (summary) (ARPE-19 cells [3]; H2O2/TNF-α): protected ARPE-19 and pig primary RPE cells from oxidative stress–induced cell death in a specific and concentration-dependent fashion | Protection from oxidative stress-induced cell death (summary) (primary pig RPE cells [4]): protected ARPE-19 and pig primary RPE cells from oxidative stress–induced cell death in a specific and concentration-dependent fashion | PEDF-binding affinity (PEDF): retain the PEDF-binding affinity of PEDF-R

H-KRLQFEPRNYPSLLSTALPNILFRRLGGKFQDMRELCVYL-OH [SCR]
Number of dead cells under oxidative stress (ARPE-19 cells [3]): did not decrease the number of dead cells

OO [H2O2]
Relative cell numbers with increasing H2O2 (ARPE-19 cells [1]; 100-1000 μM H2O2, 10 ng/mL TNF-α, 16 hours): concentration-dependent decrease in cell numbers | Relative cell numbers with increasing H2O2 (primary pig RPE cells [5]): concentration-dependent decrease in cell numbers | Pyknotic nuclei level (ARPE-19 cells [2]): resulted in an increase | PNPLA2 mRNA level (PNPLA2): decreased the levels of PNPLA2 | ALOX5 mRNA level (ALOX5): remained unchanged | PEDF-R protein level (PEDF-R): paralleled those for expression of their respective genes | 5-LOX protein level (5-LOX): paralleled those for expression of their respective genes | Death mechanism of ARPE-19 cells (ARPE-19 cells [6]; 400 and 600 μM H2O2): apoptosis | Death mechanism of ARPE-19 cells (ARPE-19 cells [6]; H2O2 higher than 600 μM): necrosis | Death mechanism of ARPE-19 cells (ARPE-19 cells [6]; TNF-α (10 ng/mL) and 400 to 800 μM H2O2): apoptotic mechanism via caspase activation

TNF-α
ROS production, presence versus absence of TNF-α (ARPE-19 cells [7]): comparable under both conditions

B1: His6-tag-PEDF-R: human recombinant His6/Xpress-tagged PEDF-R made by cell-free in vitro protein synthesis (protein)
chain: MFPREKTWNISFAGCGFLGVYYVGVASCLREHAPFLVANATHIYGASAGALTATALVTGVCLGEAGAKFIEVSKEARKRFLGPLHPSFNLVKIIRSFLLKVLPADSHEHASGRLGISLTRVSDGENVIISHFNSKDELIQANVCSGFIPVYCGLIPPSLQGVRYVDGGISDNLPLYELKNTITVSPFSGESDICPQDSSTNIHELRVTNTSIQFNLRNLYRLSKALFPPEPLVLREMCKQGYRDGLRFLQRNGLLNRPNPLLALPPARPHGPEDKDQAVESAQAEDYSQLPGEDHILEHLPARLNEALLEACVEPTDLLTTLSNMLPVRLATAMMVPYTLPLESALSFTIRLLEWLPDVPEDIRWMKEQTGSICQYLVMRAKRKLGRHLPSRLPEQVELRRVQSLPSVPLSCAAYREALPGWMRNNLSLGDALAKWEECQRQLLLGLFCTNVAFPPEALRMRAPADPAPAPADPASPQHQLAGPAPLLSTPAPEARPVIGALGL
modifications: left off: His6, end not stated, kept | Xpress, end not stated, kept
Bound 5-LOX in pull-down with His6-tag-PEDF-R (human recombinant 5-LOX): proportional increase of bound 5-LOX | Bound 5-LOX in pull-down with His6-tag-PEDF-R (human recombinant 5-LOX; listed as His6/Xpress-tagged PEDF-R): via ionic interactions

B2: CGI-58: protein that stimulates PEDF-R (PNPLA2) activity (protein, UniProt Q8WTS1 2-349, looked up)
1-acylglycerol-3-phosphate …: AAEEEEVDSADTGERSGWLTGWLPTWCPTSISHLKEAEEKMLKCVPCTYKKEPVRISNGNKIWTLKFSHNISNKTPLVLLHGFGGGLGLWALNFGDLCTNRPVYAFDLLGFGRSSRPRFDSDAEEVENQFVESIEEWRCALGLDKMILLGHNLGGFLAAAYSLKYPSRVNHLILVEPWGFPERPDLADQDRPIPVWIRALGAALTPFNPLAGLRIAGPFGLSLVQRLRPDFKRKYSSMFEDDTVTEYIYHCNVQTPSGETAFKNMTIPYGWAKRPMLQRIGKMHPDIPVSVIFGARSCIDGNSGTSIQSLRPHSYVKTIAILGAGHYVYADQPEEFNQKVKEICDTVD
Effect on PEDF-R (PNPLA2) enzyme activity (PEDF-R (PNPLA2)): stimulated

B3: PEDF: pigment epithelium-derived factor, stimulates PEDF-R (protein, UniProt P36955 20-418, looked up)
Pigment epithelium-derived …: QNPASPPEEGSPDPDSTGALVEEEDPFFKVPVNKLAAAVSNFGYDLYRVRSSTSPTTNVLLSPLSVATALSALSLGAEQRTESIIHRALYYDLISSPDIHGTYKELLDTVTAPQKNLKSASRIVFEKKLRIKSSFVAPLEKSYGTRPRVLTGNPRLDLQEINNWVQAQMKGKLARSTKEIPDEISILLLGVAHFKGQWVTKFDSRKTSLEDFYLDEERTVRVPMMSDPKAVLRYGLDSDLSCKIAQLPLTGSMSIIFFLPLKVTQNLTLIEESLTSEFIHDIDRELKTVQAVLTVPKLKLSYEGEVTKSLQEMKLQSLFDSPDFSKITGKPIKLTQVEHRAGFEWNEDGAGTTPSPGLQPAHLTFPLDYHLNQPFIFVLRDTDTGALLFIGKILDPRGP
Effect on PEDF-R (PNPLA2) enzyme activity (PEDF-R (PNPLA2)): stimulated

B4: G0S2: G(0)/G(1) switch gene 2, inhibits PEDF-R (PNPLA2) (protein, UniProt P27469 1-103, looked up)
G0/G1 switch protein 2: METVQELIPLAKEMMAQKRKGKMVKLYVLGSVLALFGVVLGLMETVCSPFTAARRLRDQEAAVAELQAALERQALQKQALQEKGKQQDTVLGGRALSNRQHAS
Effect on PEDF-R (PNPLA2) enzyme activity (PEDF-R (PNPLA2)): inhibited

B5: perilipin 5: protein that inhibits PEDF-R (PNPLA2) activity (protein, UniProt Q00G26 1-463, looked up)
Perilipin-5: MSEEEAAQIPRSSVWEQDQQNVVQRVVALPLVRATCTAVCDVYSAAKDRHPLLGSACRLAENCVCGLTTRALDHAQPLLEHLQPQLATMNSLACRGLDKLEEKLPFLQQPSETVVTSAKDVVASSVTGVVDLARRGRRWSVELKRSVSHAVDVVLEKSEELVDHFLPMTEEELAALAAEAEGPEVGSVEDQRRQQGYFVRLGSLSARIRHLAYEHSVGKLRQSKHRAQDTLAQLQETLELIDHMQCGVTPTAPACPGKVHELWGEWGQRPPESRRRSQAELETLVLSRSLTQELQGTVEALESSVRGLPAGAQEKVAEVRRSVDALQTAFADARCFRDVPAAALAEGRGRVAHAHACVDELLELVVQAVPLPWLVGPFAPILVERPEPLPDLADLVDEVIGGPDPRWAHLDWPAQQRAWEAEHRDGSGNGDGDRMGVAGDICEQEPETPSCPVKHTLMPELDF
Effect on PEDF-R (PNPLA2) enzyme activity (PEDF-R (PNPLA2)): inhibited
